Positions count from the first letter of the chain named. pEC50, pIC50, pKi: −log10 of the molar value.
Key:
[1] = molecular target: T1, Muscarinic acetylcholine receptor M1 (Rattus norvegicus) (UniProt P08482); test: Percentage inhibition of binding of [3H]quinuclidinyl benzilate to muscarinic acetylcholine receptor M1 in rat cerebral cortical membranes; format: cell membranes; parameters: concentration or dose not given beside the values; details: Membrane, concentration not given here
T1 sequence (whole entry): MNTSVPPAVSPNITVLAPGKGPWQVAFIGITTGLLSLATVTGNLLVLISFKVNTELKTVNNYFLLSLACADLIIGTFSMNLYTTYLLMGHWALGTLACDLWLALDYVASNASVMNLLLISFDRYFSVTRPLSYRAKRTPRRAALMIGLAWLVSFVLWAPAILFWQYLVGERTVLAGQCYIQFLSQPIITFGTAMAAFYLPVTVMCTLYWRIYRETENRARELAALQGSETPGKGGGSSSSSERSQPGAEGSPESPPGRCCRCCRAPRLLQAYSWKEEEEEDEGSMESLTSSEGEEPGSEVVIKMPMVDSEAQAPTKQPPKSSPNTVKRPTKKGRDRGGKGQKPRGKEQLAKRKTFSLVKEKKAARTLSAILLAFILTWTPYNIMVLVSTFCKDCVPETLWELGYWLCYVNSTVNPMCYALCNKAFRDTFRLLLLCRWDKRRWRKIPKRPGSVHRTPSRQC
In short: (§1)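 Rat cerebral cortex membranes were homogenised in 50 mM Tris-HCl pH 7.4 and diluted in HEPES binding buffer. They were incubated with 0.2 nM [3H]quinuclidinyl benzilate in 20 mM HEPES pH 7.4 with 10 mM MgCl2 and 100 mM NaCl for 30 min at 37 °C, in triplicate. Nonspecific binding used 1 µM atropine. Filtration was followed by scintillation counting.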

[2] = molecular target: T2, Neuronal acetylcholine receptor; alpha4/beta2 (Rattus norvegicus) (UniProt P09483+P12390); test: Inhibition of binding of [3H]nicotine to Nicotinic acetylcholine receptor alpha4-beta2 in rat cerebral cortical membranes at 100 uM concentration; format: cell membranes; details: Membrane
In short: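 [3H]nicotine (0.2 nM) binding to rat cortical membranes, with 200 µM diisopropyl fluorophosphate, 120 min at 0–4 °C, triplicate. Nonspecific binding with 1 µM nicotine. Percent inhibition at 100 µM test agent; mean ± SEM, n = 4.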

[3] = molecular target: T2, Neuronal acetylcholine receptor; alpha4/beta2 (Rattus norvegicus); test: (§2) The compound was evaluated for percentage inhibition of binding of [3H]- nicotine to Nicotinic acetylcholine receptor alpha4-beta2 in Rat Cerebral Cortical Membranes; format: protein-complex assay; parameters: concentration or dose not given beside the values; details: concentration not given here
In short: (§3)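 Rat cerebral cortex membranes with 0.2 nM [3H]nicotine in HEPES binding buffer pH 7.4 containing 200 µM diisopropyl fluorophosphate. Incubation was 120 min at 0–4 °C, in triplicate. Nonspecific binding used 1 µM nicotine. Samples were filtered through polyethylenimine-soaked GF/B filters and counted.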

[4] = molecular target: T3, Muscarinic acetylcholine receptor M1 (Homo sapiens) (UniProt P11229); test: Percentage inhibition of binding of [3H]quinuclidinyl benzilate to muscarinic receptors in membranes of CHO cells transfected with Muscarinic acetylcholine receptor M1; format: cell membranes; details: concentration not given here
T3 sequence (whole entry): T1 sequence (whole entry) with V5A, S254T, S309P, K320R, G337A, V413I
In short: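 Membranes from CHO cells expressing human M1–M4 receptors in 25 mM sodium phosphate pH 7.4 with 5 mM MgCl2, 30 min at 37 °C, triplicate. [3H]quinuclidinyl benzilate was 0.2 nM for M1 and M3 and 0.1 nM for M2 and M4. Nonspecific binding used 10 µM atropine for M1 and 1 µM for the others.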

[5] = molecular target: T4, Muscarinic acetylcholine receptor M3 (Homo sapiens, UniProt P20309); test: Percentage inhibition of binding of [3H]quinuclidinyl benzilate to muscarinic receptors in membranes of CHO cells transfected with Muscarinic acetylcholine receptor M3; format: cell membranes; details: concentration not given here
T4 sequence (P20309 whole entry, looked up): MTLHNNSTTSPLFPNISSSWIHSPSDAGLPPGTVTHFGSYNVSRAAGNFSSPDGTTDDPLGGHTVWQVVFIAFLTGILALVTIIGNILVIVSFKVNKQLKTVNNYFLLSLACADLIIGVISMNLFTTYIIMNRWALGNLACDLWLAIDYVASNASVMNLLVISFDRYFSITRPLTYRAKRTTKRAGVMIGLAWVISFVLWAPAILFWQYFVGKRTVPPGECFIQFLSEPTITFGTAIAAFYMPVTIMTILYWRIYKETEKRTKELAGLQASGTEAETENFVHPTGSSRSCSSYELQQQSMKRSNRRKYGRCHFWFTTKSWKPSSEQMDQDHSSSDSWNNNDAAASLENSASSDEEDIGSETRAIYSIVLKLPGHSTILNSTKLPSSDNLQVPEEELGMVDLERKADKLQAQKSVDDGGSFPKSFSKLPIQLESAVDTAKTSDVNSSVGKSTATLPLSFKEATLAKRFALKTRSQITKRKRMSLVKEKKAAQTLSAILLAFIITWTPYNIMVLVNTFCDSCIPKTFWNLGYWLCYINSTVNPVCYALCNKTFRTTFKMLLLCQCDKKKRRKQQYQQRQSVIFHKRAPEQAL

[6] = molecular target: T5, Muscarinic acetylcholine receptor M2 (Homo sapiens, UniProt P08172); test: Inhibitory activity against [3H]quinuclidinyl Benzilate binding to Muscarinic acetylcholine receptor M2 in the absence of GTP
T5 sequence (P08172 whole entry): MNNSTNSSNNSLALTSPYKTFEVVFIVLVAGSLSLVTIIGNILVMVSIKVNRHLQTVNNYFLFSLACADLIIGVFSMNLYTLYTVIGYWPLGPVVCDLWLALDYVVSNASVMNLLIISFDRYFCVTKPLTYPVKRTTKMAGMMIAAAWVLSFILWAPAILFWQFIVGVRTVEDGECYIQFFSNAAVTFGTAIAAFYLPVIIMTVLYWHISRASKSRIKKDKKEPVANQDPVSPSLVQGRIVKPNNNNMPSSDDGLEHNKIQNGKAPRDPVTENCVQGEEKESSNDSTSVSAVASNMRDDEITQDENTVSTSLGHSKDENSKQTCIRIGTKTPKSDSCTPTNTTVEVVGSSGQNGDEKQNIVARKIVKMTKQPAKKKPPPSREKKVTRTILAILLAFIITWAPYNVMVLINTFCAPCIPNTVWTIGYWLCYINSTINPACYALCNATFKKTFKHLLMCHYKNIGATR
In short: (§4)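 Membranes from CHO cells expressing human M2 receptor. Competition against 0.1 nM [3H]quinuclidinyl benzilate in 25 mM sodium phosphate pH 7.4, 5 mM MgCl2, without or with 10 μM GTP; 30 min at 37 °C, triplicate. Nonspecific binding with 1 μM atropine. Filtration, scintillation counting.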

[7] = molecular target: T5, Muscarinic acetylcholine receptor M2; test: Inhibitory activity against [3H]quinuclidinyl Benzilate binding to Muscarinic acetylcholine receptor M2 in the presence of GTP; in short: as §4
[8] = molecular target: T5, Muscarinic acetylcholine receptor M2; test: Inhibition of binding of [3H]quinuclidinyl benzilate to muscarinic receptors in membranes of CHO cells transfected with Muscarinic acetylcholine receptor M2; format: cell membranes
[9] = molecular target: T6, Muscarinic acetylcholine receptor M4 (Homo sapiens, UniProt P08173); test: Inhibition of binding of [3H]quinuclidinyl benzilate to muscarinic receptors in membranes of CHO cells transfected with Muscarinic acetylcholine receptor M4; format: cell membranes
T6 sequence (P08173 whole entry): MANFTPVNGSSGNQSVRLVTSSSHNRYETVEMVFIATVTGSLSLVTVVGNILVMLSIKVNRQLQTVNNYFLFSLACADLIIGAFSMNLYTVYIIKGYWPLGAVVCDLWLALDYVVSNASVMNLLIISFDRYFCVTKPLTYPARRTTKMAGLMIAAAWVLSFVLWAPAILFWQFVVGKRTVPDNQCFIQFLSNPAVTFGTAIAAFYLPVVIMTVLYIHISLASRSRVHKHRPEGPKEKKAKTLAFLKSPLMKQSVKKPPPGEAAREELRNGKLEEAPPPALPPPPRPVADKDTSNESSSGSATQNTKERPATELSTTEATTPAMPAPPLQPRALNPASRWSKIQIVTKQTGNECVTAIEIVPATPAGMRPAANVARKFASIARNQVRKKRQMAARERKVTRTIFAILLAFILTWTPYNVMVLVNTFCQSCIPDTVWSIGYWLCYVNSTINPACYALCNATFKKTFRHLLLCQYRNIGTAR

[10] = molecular target: Muscarinic acetylcholine receptor M2 (Homo sapiens) (UniProt P08172); test: Inhibition of binding of [3H]quinuclidinyl benzilate to Muscarinic acetylcholine receptor M2 in membranes of transfected CHO cells
[11] = molecular target: Muscarinic acetylcholine receptor M4 (Homo sapiens) (UniProt P08173); test: Inhibition of binding of [3H]quinuclidinyl benzilate to Muscarinic acetylcholine receptor M4 in membranes of transfected CHO cells
[12] = molecular target: Muscarinic acetylcholine receptor M4 (Homo sapiens) (UniProt P08173); test: Inhibitory activity against [3H]-cyclic AMP accumulation in CHO transfected cells mediated by Muscarinic acetylcholine receptor M4
[13] = molecular target: Muscarinic acetylcholine receptor M2 (Homo sapiens) (UniProt P08172); test: Inhibition of binding of 0.1 nM [3H]quinuclidinyl benzilate to Muscarinic acetylcholine receptor M2 in membranes of transfected CHO cells in the absence of GTP
[14] = molecular target: Muscarinic acetylcholine receptor M2 (Homo sapiens) (UniProt P08172); test: Inhibition of binding of 0.1 nM [3H]quinuclidinyl benzilate to Muscarinic acetylcholine receptor M2 in membranes of transfected CHO cells in the presence of 10 uM GTP
[15] = molecular target: Muscarinic acetylcholine receptor M1 (Homo sapiens) (UniProt P11229); test: Inhibitory activity against stimulation of [3H]inositol monophosphate accumulation in [3H]inositol-labelled CHO transfected cells mediated by Muscarinic acetylcholine receptor M1
Target sequence in this assay (P11229 whole entry, looked up): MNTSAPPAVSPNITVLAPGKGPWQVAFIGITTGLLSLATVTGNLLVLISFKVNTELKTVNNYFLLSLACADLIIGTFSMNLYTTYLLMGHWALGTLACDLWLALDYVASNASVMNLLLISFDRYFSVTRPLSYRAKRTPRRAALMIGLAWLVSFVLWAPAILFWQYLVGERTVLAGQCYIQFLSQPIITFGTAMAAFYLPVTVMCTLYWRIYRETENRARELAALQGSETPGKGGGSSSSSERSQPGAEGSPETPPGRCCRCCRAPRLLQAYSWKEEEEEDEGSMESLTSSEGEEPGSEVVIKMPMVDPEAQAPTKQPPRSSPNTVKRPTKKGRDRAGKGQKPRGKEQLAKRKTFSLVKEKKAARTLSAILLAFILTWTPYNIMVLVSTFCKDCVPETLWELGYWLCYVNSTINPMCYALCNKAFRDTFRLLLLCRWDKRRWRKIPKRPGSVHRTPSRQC

[16] = molecular target: T4, Muscarinic acetylcholine receptor M3; test: Inhibitory activity against stimulation of [3H]inositol monophosphate accumulation in [3H]inositol-labelled CHO transfected cells mediated by Muscarinic acetylcholine receptor M3
[17] = molecular target: T7, Neuronal acetylcholine receptor; alpha4/beta2 (Rattus norvegicus, UniProt P09483+P12390); test: Inhibition of binding of [3H]nicotine to Nicotinic acetylcholine receptor alpha4-beta2 in rat cerebral cortical membranes; format: cell membranes, Membrane; in short: as §3
T7 sequence (P09483 whole entry): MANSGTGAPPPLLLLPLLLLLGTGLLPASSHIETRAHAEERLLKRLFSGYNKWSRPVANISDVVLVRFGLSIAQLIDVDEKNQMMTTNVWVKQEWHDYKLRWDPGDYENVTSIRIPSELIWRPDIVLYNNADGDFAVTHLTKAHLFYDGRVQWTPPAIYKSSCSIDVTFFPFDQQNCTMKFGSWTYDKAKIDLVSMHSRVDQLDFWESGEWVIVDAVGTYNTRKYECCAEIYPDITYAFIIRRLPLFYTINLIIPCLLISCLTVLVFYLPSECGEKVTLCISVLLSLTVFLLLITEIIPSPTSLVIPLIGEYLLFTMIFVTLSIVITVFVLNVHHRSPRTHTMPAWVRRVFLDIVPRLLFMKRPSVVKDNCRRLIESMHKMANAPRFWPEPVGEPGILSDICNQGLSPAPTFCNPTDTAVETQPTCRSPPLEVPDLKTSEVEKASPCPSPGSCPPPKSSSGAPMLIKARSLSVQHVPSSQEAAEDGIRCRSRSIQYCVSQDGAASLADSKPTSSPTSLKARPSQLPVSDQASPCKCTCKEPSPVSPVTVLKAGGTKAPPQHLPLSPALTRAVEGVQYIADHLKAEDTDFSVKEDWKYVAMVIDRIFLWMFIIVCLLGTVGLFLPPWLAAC
T7 sequence (P12390 whole entry): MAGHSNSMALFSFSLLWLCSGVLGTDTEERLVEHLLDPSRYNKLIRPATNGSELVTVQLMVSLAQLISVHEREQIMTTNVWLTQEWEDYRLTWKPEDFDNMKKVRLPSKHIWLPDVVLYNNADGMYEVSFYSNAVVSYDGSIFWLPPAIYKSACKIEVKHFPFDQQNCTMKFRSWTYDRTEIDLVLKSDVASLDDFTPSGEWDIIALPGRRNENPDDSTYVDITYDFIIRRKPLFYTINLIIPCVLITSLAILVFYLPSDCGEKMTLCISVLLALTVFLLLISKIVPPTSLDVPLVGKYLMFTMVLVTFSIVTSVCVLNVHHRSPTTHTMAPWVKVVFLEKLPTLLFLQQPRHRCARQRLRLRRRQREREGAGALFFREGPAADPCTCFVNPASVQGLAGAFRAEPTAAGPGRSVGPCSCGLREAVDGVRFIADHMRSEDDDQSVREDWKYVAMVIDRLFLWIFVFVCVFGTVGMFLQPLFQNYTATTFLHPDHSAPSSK

[18] = molecular target: T7, Neuronal acetylcholine receptor; alpha4/beta2; test: as §2; format: protein-complex assay; in short: as §3
[19] = molecular target: T3, Muscarinic acetylcholine receptor M1 (Homo sapiens); test: Percentage inhibition of binding of [3H]quinuclidinyl benzilate to […] Muscarinic acetylcholine receptor M1 transfected in membranes of CHO cells; format: cell membranes; details: concentration not given here
[20] = molecular target: T8, Muscarinic acetylcholine receptor M1 (Rattus norvegicus, UniProt P08482); test: Inhibition of binding of [3H]quinuclidinyl benzilate to Muscarinic acetylcholine receptor M1 in rat cerebral cortical membranes at 100 uM concentration; format: cell membranes, Membrane
T8 sequence (P08482 whole entry): T1 sequence (whole entry)
In short: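 Rat cortical membranes with 0.2 nM [3H]quinuclidinyl benzilate in HEPES pH 7.4 with 10 mM MgCl2 and 100 mM NaCl, 30 min at 37 °C, triplicate. Atropine 1 µM defined nonspecific binding. Percent inhibition was read at 100 µM test agent; mean ± SEM, n = 4.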

[21] = molecular target: T8, Muscarinic acetylcholine receptor M1; test: The compound was evaluated for inhibition of binding of [3H]quinuclidinyl benzilate to Muscarinic acetylcholine receptor M1 in Rat Cerebral Cortical Membranes; in short: as §1
[22] = molecular target: T4, Muscarinic acetylcholine receptor M3; test: Inhibition of binding of [3H]quinuclidinyl benzilate to muscarinic receptors in membranes of CHO cells transfected with […] Muscarinic acetylcholine receptor M3; format: cell membranes; details: concentration not given here
[23] = molecular target: T4, Muscarinic acetylcholine receptor M3; test: Inhibition of binding of [3H]quinuclidinyl benzilate to human Muscarinic acetylcholine receptor M3 in membranes of transfected CHO cells at 100 uM concentration; details: Membrane
[24] = molecular target: Muscarinic acetylcholine receptor M3 (Rattus norvegicus) (UniProt P08483); details: Membrane; 300 uM
Muscarinic acetylcholine receptor M3 (Rattus norvegicus), sequence (P08483 whole entry, looked up): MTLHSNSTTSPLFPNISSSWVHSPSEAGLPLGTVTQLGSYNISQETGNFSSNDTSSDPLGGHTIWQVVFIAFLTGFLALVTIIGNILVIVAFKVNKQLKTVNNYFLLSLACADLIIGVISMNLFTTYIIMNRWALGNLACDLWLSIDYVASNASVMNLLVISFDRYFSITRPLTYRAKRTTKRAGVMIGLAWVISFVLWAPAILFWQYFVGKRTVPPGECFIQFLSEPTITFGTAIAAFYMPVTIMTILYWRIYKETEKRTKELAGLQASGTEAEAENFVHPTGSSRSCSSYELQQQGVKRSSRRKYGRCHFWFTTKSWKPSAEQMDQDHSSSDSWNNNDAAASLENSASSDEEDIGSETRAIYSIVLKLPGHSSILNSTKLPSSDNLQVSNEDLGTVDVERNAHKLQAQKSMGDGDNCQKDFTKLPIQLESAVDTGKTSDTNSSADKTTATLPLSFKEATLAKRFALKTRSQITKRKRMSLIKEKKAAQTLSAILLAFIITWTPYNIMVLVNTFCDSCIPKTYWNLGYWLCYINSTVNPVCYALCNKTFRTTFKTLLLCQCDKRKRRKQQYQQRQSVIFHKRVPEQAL

Compound: COC(=O)C1CC2NC1CCC2=O (configuration not stated)
- inhibition [1]: 0%
- inhibition [2]: 15%
- inhibition [3]: 15%

Compound: CC(=O)OC(C)C[N+](C)(C)C (configuration not stated) [METHACHOLINE]
- inhibition [4]: 8%
- inhibition [5]: 34%
- pIC50 [6]: 6.42
- pIC50 [7]: 5.28
- pKi [8]: 7.23
- pKi [9]: 5.80
- pKi [10]: 7.23
- pKi [11]: 5.80
- pIC50 [12]: 6.15
- pIC50 [13]: 6.42
- pIC50 [14]: 5.28
- pEC50 [15]: 6.40
- pEC50 [16]: 6.92

Compound: CC(=O)OC1CC2CC(=O)CC1N2C (configuration not stated)
- inhibition [1]: 0%
- inhibition [2]: 5%
- inhibition [3]: 5%

Compound: COC(=O)[C@H]1CC2NC1CC[C@H]2O (some centres not stated)
- pKi [17]: 4.19
- pKi [18]: 4.19

Compound: COC(=O)C1=CCC2CCC1N2C (configuration not stated)
- inhibition [19]: 26%
- pKi [20]: 4.60
- pKi [21]: 4.60
- inhibition [22]: 28%
- inhibition [23]: 28%

Compound: COC(=O)[C@H]1CC2NC1CC[C@@H]2OC(C)=O (some centres not stated)
- inhibition [1]: 1%
- inhibition [2]: 13%
- inhibition [3]: 13%

Compound: CC(=O)O[C@H]1CCC2CCC1N2 (some centres not stated)
- pKi [17]: 4.49
- pKi [18]: 4.49

Compound: C[N+](C)(C)CCOC(N)=O
- inhibition [24]: 16%
